Data from paper PMC8028158 (ACS Omega, 2021).

Tests used:
mouse TRPC4 = target: T1, mouse TRPC4 (Mus musculus, UniProt Q9QUQ5); assay: Selectivity assay in HEK293 cells co-expressing TRPC4 and μ-opioid receptor; assay type: cell-based; settings: induced by DAMGO 1 μM
T1 sequence (Q9QUQ5 1-974): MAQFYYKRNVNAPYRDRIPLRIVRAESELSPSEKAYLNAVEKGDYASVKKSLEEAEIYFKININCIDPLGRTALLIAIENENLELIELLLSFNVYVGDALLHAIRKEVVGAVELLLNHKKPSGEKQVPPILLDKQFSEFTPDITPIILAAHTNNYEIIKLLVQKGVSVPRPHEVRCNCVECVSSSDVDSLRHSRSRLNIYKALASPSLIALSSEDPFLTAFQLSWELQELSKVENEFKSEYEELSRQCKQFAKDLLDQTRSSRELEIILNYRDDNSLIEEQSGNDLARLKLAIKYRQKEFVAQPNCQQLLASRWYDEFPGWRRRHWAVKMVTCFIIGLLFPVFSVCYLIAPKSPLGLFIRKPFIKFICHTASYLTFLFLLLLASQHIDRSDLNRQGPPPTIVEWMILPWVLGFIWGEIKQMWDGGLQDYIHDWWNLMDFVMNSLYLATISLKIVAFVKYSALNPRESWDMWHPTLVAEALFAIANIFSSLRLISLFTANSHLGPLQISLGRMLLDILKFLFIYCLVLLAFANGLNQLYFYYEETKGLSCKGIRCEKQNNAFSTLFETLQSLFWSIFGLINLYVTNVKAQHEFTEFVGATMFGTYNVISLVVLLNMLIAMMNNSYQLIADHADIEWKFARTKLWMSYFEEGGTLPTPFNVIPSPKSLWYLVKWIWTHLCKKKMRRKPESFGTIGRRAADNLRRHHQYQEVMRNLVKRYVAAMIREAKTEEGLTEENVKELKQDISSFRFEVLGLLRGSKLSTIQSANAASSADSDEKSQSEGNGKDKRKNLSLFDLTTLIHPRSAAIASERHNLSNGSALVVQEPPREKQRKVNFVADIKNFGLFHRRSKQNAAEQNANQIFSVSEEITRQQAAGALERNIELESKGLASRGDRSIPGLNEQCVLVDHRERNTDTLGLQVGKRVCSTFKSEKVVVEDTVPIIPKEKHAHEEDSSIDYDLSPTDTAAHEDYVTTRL

TRPA1 = TRPA1 (Homo sapiens, UniProt O75762); assay: Selectivity Ca2+ assay in TRPA1-expressing HEK293 cells; assay type: cell-based; settings: 1s 50 μM; Fluo-8
TRPV3 = target: T2, TRPV3 (Homo sapiens, UniProt Q8NET8); assay: Selectivity Ca2+ assay in TRPV3-expressing HEK293 cells; assay type: cell-based; settings: 1s 50 μM; Fluo-8
T2 sequence (Q8NET8 1-790): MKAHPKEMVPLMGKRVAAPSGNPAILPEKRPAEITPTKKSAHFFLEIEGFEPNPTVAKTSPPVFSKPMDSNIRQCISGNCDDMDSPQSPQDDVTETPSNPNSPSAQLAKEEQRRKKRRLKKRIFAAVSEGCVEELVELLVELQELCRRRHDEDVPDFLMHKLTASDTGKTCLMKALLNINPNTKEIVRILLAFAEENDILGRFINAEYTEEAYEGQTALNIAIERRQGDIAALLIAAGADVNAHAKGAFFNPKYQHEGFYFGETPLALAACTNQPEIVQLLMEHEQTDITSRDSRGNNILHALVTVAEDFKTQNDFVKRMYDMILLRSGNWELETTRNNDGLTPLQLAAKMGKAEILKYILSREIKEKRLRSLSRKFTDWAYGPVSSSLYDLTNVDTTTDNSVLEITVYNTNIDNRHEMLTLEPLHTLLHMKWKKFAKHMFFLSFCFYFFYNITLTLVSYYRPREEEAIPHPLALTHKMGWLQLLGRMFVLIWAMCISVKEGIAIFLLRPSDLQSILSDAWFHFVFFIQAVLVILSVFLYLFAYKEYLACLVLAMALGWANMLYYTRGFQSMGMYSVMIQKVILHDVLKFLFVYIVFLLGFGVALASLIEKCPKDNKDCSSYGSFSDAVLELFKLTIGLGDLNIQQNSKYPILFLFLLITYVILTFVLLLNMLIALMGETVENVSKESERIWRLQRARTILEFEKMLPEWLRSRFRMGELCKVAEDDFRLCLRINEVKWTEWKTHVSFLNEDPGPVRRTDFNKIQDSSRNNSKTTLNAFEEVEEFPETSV

MKN-45 cells [1] = assay: MTT cell viability assay, MKN-45; assay type: cell-based, human; settings: Homo sapiens, MKN-45, 72 h, read-out: IC50 cell proliferation, MKN-45
How it was run: (§1)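 Cells were seeded at 2000 per well, incubated overnight and exposed to test compound for 72 h. MTT was added for 4 h, formazan was dissolved in DMSO and absorbance was read at 570 nm. Viability was normalized to untreated wells, giving mean ± SEM of three trials. IC50 was calculated from relative survival.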

AGS cells = assay: MTT cell viability assay, AGS; assay type: cell-based, human; settings: Homo sapiens, AGS, 72 h, read-out: IC50 cell proliferation, AGS
How it was run: as §1

MKN-45 cells [2] = assay: Boyden chamber / Transwell cell migration assay; assay type: cell-based, human; settings: 24 h
How it was run: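 MKN-45 cells in serum-free medium were seeded with test compound on uncoated Transwell membranes (8 μm pores), with complete medium containing 10% FBS in the lower chamber, and left to migrate for 24 h. Cells on the upper surface were removed. Cells on the underside were fixed, stained with crystal violet and counted in six random fields. A positive-control compound was run alongside.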

TRPA1, sequence (O75762 whole entry, species assumed): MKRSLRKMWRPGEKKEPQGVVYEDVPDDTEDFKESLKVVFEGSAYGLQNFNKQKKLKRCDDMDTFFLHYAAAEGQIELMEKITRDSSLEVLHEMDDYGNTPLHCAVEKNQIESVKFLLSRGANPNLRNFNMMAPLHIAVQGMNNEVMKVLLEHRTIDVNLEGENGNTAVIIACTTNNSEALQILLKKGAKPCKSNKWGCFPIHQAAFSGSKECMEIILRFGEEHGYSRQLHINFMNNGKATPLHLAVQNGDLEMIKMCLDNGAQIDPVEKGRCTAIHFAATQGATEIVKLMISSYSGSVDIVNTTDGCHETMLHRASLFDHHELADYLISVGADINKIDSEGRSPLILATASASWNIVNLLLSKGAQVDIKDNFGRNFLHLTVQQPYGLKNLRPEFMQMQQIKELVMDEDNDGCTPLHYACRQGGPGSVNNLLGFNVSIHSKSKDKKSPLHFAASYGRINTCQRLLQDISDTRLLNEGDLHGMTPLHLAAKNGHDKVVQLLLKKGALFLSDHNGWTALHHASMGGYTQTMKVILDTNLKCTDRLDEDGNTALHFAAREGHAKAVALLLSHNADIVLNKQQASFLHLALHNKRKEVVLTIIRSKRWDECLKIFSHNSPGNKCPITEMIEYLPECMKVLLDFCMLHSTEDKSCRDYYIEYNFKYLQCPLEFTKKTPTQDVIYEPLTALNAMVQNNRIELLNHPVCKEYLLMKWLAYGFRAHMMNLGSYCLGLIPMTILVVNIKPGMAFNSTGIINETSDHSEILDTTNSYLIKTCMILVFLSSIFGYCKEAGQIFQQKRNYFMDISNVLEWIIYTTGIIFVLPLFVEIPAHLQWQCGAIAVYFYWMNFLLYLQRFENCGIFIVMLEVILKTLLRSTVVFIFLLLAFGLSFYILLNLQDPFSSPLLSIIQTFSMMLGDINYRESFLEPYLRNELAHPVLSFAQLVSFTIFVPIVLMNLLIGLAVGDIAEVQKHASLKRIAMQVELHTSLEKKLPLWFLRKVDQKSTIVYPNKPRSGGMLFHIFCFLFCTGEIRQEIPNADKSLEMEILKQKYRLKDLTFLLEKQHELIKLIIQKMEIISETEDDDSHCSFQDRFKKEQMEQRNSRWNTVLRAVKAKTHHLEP

Effect on TRPC4 (mouse TRPC4): only partially inhibited
Effect on agonist-induced Ca2+ response, TRPA1 (TRPA1): did not significantly affect
Effect on agonist-induced Ca2+ response, TRPV3 (TRPV3): did not significantly affect
IC50 (MKN-45 cells [1]): 8 ± 0.51 µM
IC50 (AGS cells): 12 ± 1.01 µM
Compound: COc1cccc2sc(N(CCN(C)C)C(=O)c3ccc4c(c3)CCCC4)nc12 [Compound 1s, N-(2-(dimethylamino)ethyl)-N-(4-methoxybenzo[d]thiazol-2-yl)-5,6,7,8-tetrahydronaphthalene-2-carboxamide]
MKN-45 cell invasion (movement through the pores toward chemoattractant) (MKN-45 cells [2]): inhibited
